The record followed here is ChEMBL document CHEMBL1124965, “Synthesis and dopamine agonist properties of (+-)-trans-3,4,4a,10b-tetrahydro-4-propyl-2H,5H-[1]benzopyrano [4,3-b]-1,4-oxazin-9-ol and its enantiomers” (J Med Chem, 1990).

Some results are limits rather than exact numbers.

The test system of test [1] is Mus musculus. Briefly: Inhibition of locomotor activity (LMA) in mice by the compound administered intraperitoneally. It is filed as functional. Put shortly:
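Spontaneous exploratory locomotor activity in mice after ip dosing; ED50 derived from four doses with at least three animals per dose.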

Test [2] deals with Rattus norvegicus. Briefly: Inhibition of dopamine neuronal firing activity in the rat substantia nigra DA neutrons (2.2 mg/kg administered intraperitoneally). It is filed as functional. Put shortly: (§1)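 Chloral hydrate-anesthetized rats; zona compacta DA cells recorded, identified by waveform and firing pattern, site confirmed histologically. Drug given ip via indwelling catheter. Baseline is the mean of the 2 min before injection; effect is the mean over the 1-min period of maximal inhibition; percent decrease, N = 3–4 cells.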

Test [3] has as its system Rattus norvegicus. Briefly: Reversal of reserpine-induced depression in rat (dose administered subcutaneously) Values generated from three doses;5-10 rats were used per dose. The following applies: sc. It is filed as functional. Put shortly: (§2)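 Rats pretreated with reserpine 5 mg/kg 24 h before testing; drug given sc and reversal of spontaneous locomotor inhibition measured; ED50 derived from three doses with 5–10 rats per dose.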

In test [4] the test system is Rattus norvegicus. Briefly: Inhibition of gamma-butyrolactone-stimulated DOPA synthesis in the corpus striatum of rats (dose administered subcutaneously). It is filed as functional. Conditions: sc. Put shortly:
(§3)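 Male Long-Evans rats dosed 30 min before GBL (750 mg/kg ip) plus decarboxylase inhibitor NSD 1015 (100 mg/kg ip); killed 30 min later. Striatal DOPA measured by HPLC with electrochemical detection. Expressed as percentage reversal versus GBL/NSD 1015-treated animals; N = 4–5.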

In test [5] the test system is Rattus norvegicus. Briefly: Inhibition of gamma-butyrolactone-stimulated DOPA synthesis in the corpus striatum of rats (30 mg/kg administered intraperitoneally). It is filed as functional. Put shortly: as §3
Test [6] concerns Rattus norvegicus. The test is described as follows: Inhibition of locomotor activity (LMA) in rats generated from four doses of 5-12 animals per dose (dose administered subcutaneously). Conditions: sc.
The test system of test [7] is Rattus norvegicus. The test is described as follows: Inhibition of dopamine neuronal firing activity in the rat substantia nigra DA neutrons (0.25 mg/kg administered intraperitoneally). It is filed as functional. Put shortly: as §1
In test [8] the test system is Rattus norvegicus. Briefly: Reversal of reserpine-induced depression in rat (dose administered subcutaneously) Values generated from three doses; 5-10 rats were used per dose. Conditions: sc.
The subject of test [9] is Rattus norvegicus. Briefly: Inhibition of gamma-butyrolactone-stimulated DOPA synthesis in the corpus striatum of rats (2 mg/kg administered intraperitoneally). It is filed as functional. A digest of the protocol:
as §3

Test [10] deals with T1, D(2) dopamine receptor (Rattus norvegicus, UniProt P61169). The test is described as follows: Affinity for [3H]N-propylnorapomorphine (NPA) Dopamine receptor D2.
Test [11] deals with T1, D(2) dopamine receptor. The test is described as follows: Concentration inhibiting specific binding of [3H]haloperidol to Dopamine receptor D2 from rat striatal brain.
Test [12] is filed under the species Rattus norvegicus. The test is described as follows: Inhibition of gamma-butyrolactone-stimulated DOPA synthesis in the corpus striatum of rats. It is filed as functional. A digest of the protocol: as §3
Test [13] concerns Rattus norvegicus. The test is described as follows: Reversal of reserpine-induced depression in rat (dose administered subcutaneously). It is filed as functional. The following applies: sc. Put shortly: as §2
The subject of test [14] is Rattus norvegicus. Briefly: Inhibition of locomotor activity (LMA) in rats generated from four doses of 5-12 animals per dose (dose administered po).
Where [15] appears, read: Mus musculus, ip, read-out: ED50.

By ED50 is commonly meant the midpoint of the dose-response relation. As usually defined, the IC50 is the concentration that gives 50% inhibition. High values mean a need for much substance, low ones inhibition by little substance.

T1 sequence (P61169 whole entry): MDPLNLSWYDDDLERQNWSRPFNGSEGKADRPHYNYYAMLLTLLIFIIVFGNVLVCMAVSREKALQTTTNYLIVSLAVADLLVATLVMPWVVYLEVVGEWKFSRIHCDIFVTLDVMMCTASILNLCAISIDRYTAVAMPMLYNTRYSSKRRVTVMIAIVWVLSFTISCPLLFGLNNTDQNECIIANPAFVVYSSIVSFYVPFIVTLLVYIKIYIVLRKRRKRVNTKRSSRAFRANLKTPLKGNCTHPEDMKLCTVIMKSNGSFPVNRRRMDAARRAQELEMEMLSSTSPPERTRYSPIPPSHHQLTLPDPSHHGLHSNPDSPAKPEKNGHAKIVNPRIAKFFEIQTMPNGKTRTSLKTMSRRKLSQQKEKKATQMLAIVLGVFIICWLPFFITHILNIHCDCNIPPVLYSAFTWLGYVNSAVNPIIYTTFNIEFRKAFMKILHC

With `CCCN(CCC)C1COc2ccc(O)cc2C1` (stereo not given), the ED50 in test [1] (setting [15]) was 11.3 mg/kg; in test [3], 13.4 mg/kg; in test [4] it was 0.04 mg/kg; in test [6] it was 0.17 mg/kg. In addition, the Decrease in [2] turned out to be 100%. Also, in test [5], the “Percent reversal of GBL-stimulated DOPA synthesis” value (“Percent reversal” for short) was determined as 100%.

Turning to `CN1CCc2cccc3c2[C@H]1Cc1ccc(O)c(O)c1-3` [APOMORPHINE], the ED50 in test [1] (setting [15]) turned out to be 0.3 mg/kg; in test [8] it was 0.096 mg/kg; in [4], 0.06 mg/kg; in test [6], 0.021 mg/kg. In test [7], this compound returned a Decrease of 100%. For the same compound, the Increase in test [9] was found to be 100%.

As to `CCCN1CCO[C@@H]2c3cc(O)ccc3OC[C@H]21`, the IC50 was 123 nM in test [10] and 409 nM in test [11]. The 50% effective dose (ED50) stood at 5.4 mg/kg in [1]; 6.25 mg/kg in test [13]; 0.03 mg/kg in test [4]; 5.8 mg/kg in test [14]; 0.03 mg/kg in [6]. For the same compound, the Decrease in test [2] stood at 100%. For the same compound, the Dose in [12] turned out to be 100%. Moreover, the “Percent reversal” value in test [5] is 88.4%.

Compound `CCCN1CCO[C@H]2c3cc(O)ccc3OC[C@@H]21` yielded a concentration for half-maximal inhibition (IC50) in test [11] of over 100000 nM. Besides, the median effective dose (ED50) in [1] (setting [15]) was over 30 mg/kg. For the same compound, in [2], the Decrease stood at 9%. For the same compound, the “Percent reversal” value in [5] is 0%.

As to `CCCN1CCO[C@@H]2c3cc(O)ccc3OC[C@H]21` (racemic), the IC50 in [11] is 900 nM. The ED50 in test [1] is 11 mg/kg. The same compound had a Decrease in test [2] of 99%. In addition, in test [5], the “Percent reversal” value came to 61.8%.
